Source: PubChem BioAssay
Shown are actives, neighbours in structure and some others; about 2.5% of the full set was active somewhere.
eLon inh – inhibits E. coli Lon protease; P0A9M0; purified E. coli Lon protease, fluorescence polarization; inhibition, % at 7.94 µM; hit rate 0.42% among 360,000; in the data active = inhibition above about 13%, passing the limit was not always enough;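 note: 0% = enzyme with probe and DMSO and 100% = no enzyme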
TDP2 inh – TDP2 (human) inhibition, absorbance primary screen | O95551 | recombinant TDP2, T5PNP hydrolysis, p-nitrophenol absorbance 415 nm | inhibition, % at 12.8 µM | hit rate 0.34% among 370,000 | AID 720702;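 active = inhibition above the mean of all tested compounds plus 3 SD, set per campaign, cut at about 25% in these data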;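 note: 0% = DMSO with enzyme and 100% = buffer with substrate but no TDP2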
Target sequence (O95551 whole entry, looked up): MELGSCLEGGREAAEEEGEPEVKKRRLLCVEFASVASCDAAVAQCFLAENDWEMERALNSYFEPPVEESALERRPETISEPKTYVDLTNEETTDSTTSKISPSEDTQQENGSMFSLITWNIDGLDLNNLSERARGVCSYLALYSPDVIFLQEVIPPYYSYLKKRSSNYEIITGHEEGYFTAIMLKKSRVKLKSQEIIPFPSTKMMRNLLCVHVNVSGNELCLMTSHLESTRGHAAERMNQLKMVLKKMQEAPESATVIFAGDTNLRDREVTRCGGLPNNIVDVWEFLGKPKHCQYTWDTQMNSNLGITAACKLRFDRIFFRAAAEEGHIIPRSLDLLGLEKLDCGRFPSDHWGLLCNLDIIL
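Test system: human TDP2 enzyme; Input: 120 nM TDP2 per well; Buffer or medium: Mg2+-containing Tris-HCl buffer, pH 7.5; Reagent: 5 mM T5PNP; Dosing: 12.8 µM single point, 1% DMSO; Incubation: reaction 2 h, 37 °C; Detection: p-Nitrophenol epi absorbance; Read-out: % inhibition relative to enzyme-containing and enzyme-free wells; Replicates: single well per compound.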
GSTO1 counter – blocks human GSTO1 in RBBP9 counter-screen; recombinant GSTO1, activity-based probe fluorescence polarization; inhibition, % at 5.96 µM; hit rate 1.1% among 300,000;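 active = inhibition above the campaign mean inhibition plus 3 SD, cut at about 35% in these data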;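 note: 0% = GSTO1-1 with DMSO and 100% = wells lacking GSTO1-1 enzyme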
Target sequence (P78417 whole entry, looked up): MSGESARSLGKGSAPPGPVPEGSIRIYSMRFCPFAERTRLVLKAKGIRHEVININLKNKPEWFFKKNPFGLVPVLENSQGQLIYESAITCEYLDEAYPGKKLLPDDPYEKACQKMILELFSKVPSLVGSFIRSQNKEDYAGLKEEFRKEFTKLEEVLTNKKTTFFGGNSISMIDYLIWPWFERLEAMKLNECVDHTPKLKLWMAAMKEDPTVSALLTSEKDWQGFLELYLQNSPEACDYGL
PRMT1 inh – blocks human protein arginine methyltransferase 1. Q99873. hit rate 1.3% among 370,000. recombinant PRMT1, activity-based probe fluorescence polarization. inhibition, % at 2.79 µM;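 active = inhibition above about 21% made by adding two undisclosed values, limit read from the data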
PAD4 inh – blocks human protein arginine deiminase 4; Q9UM07; recombinant PAD4, RCA probe fluorescence polarization; inhibition, % at 6.36 µM; hit rate 0.41% among 330,000; AID 485272;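 active = percent inhibition above a cutoff equal to the mean of all tested compounds plus 3 SD, cut at about 15% in these data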;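 note: 0% = PAD4 with RCA probe and DMSO and 100% = probe without PAD4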
GSTO1 inh conf – GSTO1 (human) inhibition, confirmation | shares compounds with GSTO1 counter | recombinant GSTO1, probe fluorescence polarization | inhibition, % at 5.96 µM | hit rate 54% among 2,400 | AID 2176;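 active = inhibition above the primary screen's cutoff, its mean inhibition plus 3 SD, cut at about 35% in these data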;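 note: loss of polarization as inhibitors block binding of rhodamine sulfonate ester activity probe; 0% = GSTO1 with DMSO and 100% = wells lacking GSTO1 enzyme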
GSTO1 recomb ABPP – blocks recombinant human glutathione S-transferase omega 1; shares compounds with GSTO1 counter; recombinant GSTO1, gel ABPP SE-Rh probe fluorescence; inhibition, % at 1 µM; hit rate 30% among 130; AID 463110;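 active = inhibition of the enzyme GSTO1 above about 75%, limit read from the data; inactive = inhibition below that limit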
The depositor's hits bear a star; nt = no result given.

SMILES | eLon inh | TDP2 inh | GSTO1 counter | PRMT1 inh | PAD4 inh | GSTO1 inh conf | others
Cc1ccccc1SCC(=O)Nc1ccc(N2CCOCC2)cc1 | -3 | -2 | -2 | 2 | -2 | nt
CCn1c(-c2ccccc2)csc1=Nc1ccc(O)cc1 | 4 | -7 | 1 | 4 | -2 | nt
Cc1cc(C(=O)OCC(=O)N2CCC(c3ccccc3)=N2)ccc1[N+](=O)[O-] | -11 | 10 | -5 | 2 | 2 | nt
C/C(CCc1oc2ccc(Br)cc2c1-c1ccc(C)o1)=N/O | -3 | 3 | 2 | 3 | -5 | nt
CCOC(=O)c1cnc2cc3c(cn2c1=O)CCCC3 | -12 | 1 | 5 | 0 | -4 | nt
COc1ccc(F)cc1-c1cc(C(C)=O)c2n(c1=O)CCC2 | nt | 2 | nt | -2 | nt | nt
CCSc1nc(O)cc(=O)[nH]1 | -8 | -3 | 3 | -2 | -4 | nt
O=C(N/N=C/c1ccc(F)cc1)c1cc(-c2ccco2)nc2ccccc12 | -3 | 1 | 57* | 4 | -1 | 22
O=C(O)c1ccc(N=N/C(=N\Nc2ccc(C(=O)O)cc2)c2ccccc2)cc1 | -2 | -9 | 39* | 0 | 1 | 67*
O=C(CCl)c1ccc2c(c1)CCN2C(=O)C1CCCCC1 | 2 | 13 | 42* | 3 | 0 | 64*
O=C(Nc1ccccc1)c1cn(CCBr)cn1 | 2 | -16 | 62* | 9 | 0 | 73*
Nc1ccc(Br)c2c1C(=O)c1ccccc1C2=O | nt | nt | 10 | nt | 4 | nt
CN(C)c1ccc(C=C2SC(=S)NC2=O)cc1 | -444 | 10 | nt | -4 | nt | nt
CCOc1ccc(C(c2c(C)[nH][nH]c2=O)c2c(C)[nH][nH]c2=O)cc1OC | -5 | 0 | 42* | 0 | 7 | 1
CC(Oc1ccc(Cl)cc1Cl)C(=O)NC1=NN(c2ccccc2)C(=O)C1 (stereo unspecified) | -6 | 2 | 39* | -2 | 9 | -2
COCCN1Cc2cc(C(=O)OC)c3c(c2C1=O)c1cc(F)ccc1n3S(=O)(=O)c1ccc(C)cc1 | nt | -3 | nt | 6 | nt | nt
CCC(C)c1ccccc1NC(=O)C(C)Sc1n[nH]c(N)n1 (stereo unspecified) | -1 | 10 | nt | -3 | 3 | nt
COC(=O)[C@@]1(C)[C@H]2C(=O)N(C)C(=O)[C@H]2[C@H]2CN=C(SCc3ccccc3)N21 | 6 | -1 | nt | 2 | 5 | nt
Cc1cc(C)c(Nc2cc(S(=O)(=O)O)c(N)c3c2C(=O)c2ccccc2C3=O)c(C)c1 | -1 | -6 | 80* | 15 | 9 | 88*
O=C(Nc1ccccc1F)c1ccc([N+](=O)[O-])s1 | 1 | 2 | 44* | 0 | 1 | 12
CCN1/C(=C/c2ccc3cc(C)ccc3[n+]2CC)Sc2ccccc21 | -178 | -2 | -5 | -14 | -56 | nt
CCOC(=O)c1cnc(-n2[nH]c(C)cc2=O)[nH]c1=O | -2 | 14 | 42* | -6 | -2 | 4
Cc1c(N=c2c(=O)c3ccccc3c2=O)c(=O)n(-c2ccccc2)n1C | nt | nt | 57* | nt | -6 | 77*
O=c1cc(CCl)nc(Cc2c(Cl)cccc2Cl)[nH]1 | -2 | -14 | 93* | -3 | 0 | 97* | GSTO1 recomb ABPP=82*
O=C1NCCN1CCNc1nc(NCc2ccccc2)nc2ccsc12 | -5 | -6 | nt | 7 | nt | nt
SMILES | eLon inh | TDP2 inh | GSTO1 counter | PRMT1 inh | PAD4 inh | GSTO1 inh conf | others
CC1(C(=O)NS(=O)(=O)c2cccc(C#N)c2)CCN1C(=O)CC1CCCCC1 (stereo unspecified) | 2 | -7 | nt | 5 | nt | nt
C=CCC(CC=C)(NC(=O)c1ccccc1)c1ccccc1 | 1 | -2 | 7 | -3 | -1 | nt
COc1ccc(-c2nc(=S)[nH][nH]2)cc1OC | -10 | -2 | 5 | 13 | 5 | nt
COC(=O)c1ccc(C(c2c(C)[nH][nH]c2=O)c2c(C)[nH][nH]c2=O)cc1 | 9 | -5 | 9 | 0 | -17 | nt
O=C(c1ccc(Br)o1)N1CCN(c2ccc3nnc(-c4ccccc4)n3n2)CC1 | 0 | -1 | 40* | -2 | -2 | 0
N#C/C(=C\c1ccc(O)c(O)c1)C(=O)Nc1cccc2ncccc12 | -45 | -9 | 56* | 10 | -12 | 29
CCN1/C(=C/C=C/C=C/c2sc3ccccc3[n+]2CC)Sc2ccccc21 | nt | nt | -124 | nt | -107 | nt
O=C(CSc1ncn[nH]1)Nc1ccc(Cl)c(Cl)c1 | 2 | 3 | 52* | -4 | 2 | 34
CC(NC(=O)c1cccs1)c1ccccc1 (stereo unspecified) | -7 | -9 | 63* | 6 | 1 | 5
CCCC[n+]1ccn(C2=C([O-])c3ccccc3C(=O)/C2=N\S(=O)(=O)c2ccccc2)c1 | -7 | -1 | 68* | 1 | -1 | 66*
CC1(OC(=O)c2cccs2)C(=O)C=C2C=C3CCCN3C=C2C1=O (stereo unspecified) | 2 | nt | 60* | nt | 15* | 62*
O=C(O)C1Cc2ccccc2CN1C(=O)CCl (stereo unspecified) | 0 | -1 | 70* | 1 | -10 | 98* | GSTO1 recomb ABPP=82*
CCc1ccc2cc3c(cc2n1)C(=O)c1ccccc1-3 | -4 | -6 | nt | -9 | nt | nt
CCC(=O)OC1(C)C(=O)C=C2C=C(c3ccsc3)OC=C2C1=O (stereo unspecified) | -23 | nt | 40* | nt | -14 | 26
N#CC1=C(N)Oc2n[nH]c(-c3cccnc3)c2C1c1ccc([N+](=O)[O-])o1 (stereo unspecified) | 2 | 17 | 42* | 6 | -14 | 26
CCOC(=O)c1ccc(N2C(=O)CC(N3CCC(O)(c4ccc(Br)cc4)CC3)C2=O)cc1 (stereo unspecified) | 3 | -8 | -6 | 8 | -6 | nt
O=C(O)Cc1c[nH]c2cccc(O)c12 | -3 | 0 | 42* | 32* | 2 | 23
CCOC(=O)c1c(C)n(C)c2cc(Br)c(O)c(O)c12 | 2 | -4 | 45* | 14 | -10 | 13
COc1ccc(C(C(=O)NC2CCCCC2)N(C(=O)CCl)c2ccc(C)cc2)cc1 (stereo unspecified) | 9 | -2 | 89* | -7 | 3 | 95* | GSTO1 recomb ABPP=88*
Cc1coc2c1C(=O)C(=O)c1c-2ccc2c(C)cccc12 | -10 | nt | 97* | nt | -4 | 57*
CCN(CC)c1ccc2c(c1)CCCN2 | nt | nt | 42* | nt | 1 | 5
CC(=O)NC1=C(N(C)C2CCS(=O)(=O)C2)C(=O)c2ccccc2C1=O (stereo unspecified) | 4 | 11 | 38* | 3 | -10 | 4
Cc1cc(C(=O)NC(C)C2CCCO2)c(C)o1 (stereo unspecified) | 5 | 0 | 42* | -5 | -1 | 5
